Experimental data taken from ChEMBL document CHEMBL1127414 (J Med Chem, 1994).
In brackets after ≈: the same amount, converted by molar mass.

Legend:
[1] = test system: Mus musculus; assay: Tested for its ability to inhibit the incorporation of [5-3H]-mevalonolactone into cholesterol by in vivo mouse assay by peroral administration at a dose of 12 mg/kg; assay type: functional; settings: route oral
Procedure, shortened: (§1)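 Female Swiss Webster mice (~25 g), six per group, dosed po by gavage with inhibitor suspended in 5% emulphor. 30 min later, 0.5 μCi/mouse [5-3H]mevalonolactone in saline given sc. Livers removed 30 min after that and saponified in KOH/EtOH overnight at 55 °C, then petroleum-ether extracted. Nonsaponifiable dpm counted. Compounds first tested at a single dose (typically 12 or 24 mg/kg).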

[2] = target: T1, Squalene synthase (Rattus norvegicus, UniProt Q02769); assay: Concentration required for inhibition of rat liver squalene synthase enzyme at 161 nM; Not active
T1 sequence (Q02769 whole entry): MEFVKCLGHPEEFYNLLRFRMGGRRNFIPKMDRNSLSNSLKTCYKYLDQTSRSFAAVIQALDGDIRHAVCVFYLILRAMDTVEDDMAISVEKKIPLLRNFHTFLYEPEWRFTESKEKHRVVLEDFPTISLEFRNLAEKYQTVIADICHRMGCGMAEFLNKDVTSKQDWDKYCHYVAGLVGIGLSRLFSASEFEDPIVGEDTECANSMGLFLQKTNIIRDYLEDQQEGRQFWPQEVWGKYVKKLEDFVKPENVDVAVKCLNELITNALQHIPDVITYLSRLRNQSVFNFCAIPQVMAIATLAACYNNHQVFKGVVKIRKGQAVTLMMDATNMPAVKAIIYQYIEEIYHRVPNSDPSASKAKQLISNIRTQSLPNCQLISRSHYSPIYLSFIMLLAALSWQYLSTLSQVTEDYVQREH

[3] = target: T2, Squalene synthase (Mus musculus) (UniProt P53798); assay: Tested for the effective dose required for the incorporation of [5-3H]-mevalonolactone into cholesterol by in vivo mouse assay by peroral administration; assay type: functional, organism-based; procedure, shortened: as §1
T2 sequence (whole entry): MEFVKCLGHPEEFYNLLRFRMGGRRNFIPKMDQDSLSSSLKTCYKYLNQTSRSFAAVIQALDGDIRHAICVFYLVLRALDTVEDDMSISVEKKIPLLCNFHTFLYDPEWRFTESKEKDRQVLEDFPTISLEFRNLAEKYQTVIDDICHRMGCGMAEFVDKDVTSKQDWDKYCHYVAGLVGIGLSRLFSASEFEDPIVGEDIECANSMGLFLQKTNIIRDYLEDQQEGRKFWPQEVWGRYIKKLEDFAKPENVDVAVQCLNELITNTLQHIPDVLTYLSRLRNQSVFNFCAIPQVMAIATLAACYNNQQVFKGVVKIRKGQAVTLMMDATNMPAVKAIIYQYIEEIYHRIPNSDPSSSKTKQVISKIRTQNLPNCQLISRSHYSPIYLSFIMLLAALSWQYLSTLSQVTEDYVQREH

[4] = test system: Candida tropicalis; assay: Concentration required to inhibit growth of MY 1012 strain of Candida tropicalis; assay type: functional
Procedure, shortened: (§2)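 Broth microdilution against a panel of clinically relevant fungal strains. Read-out was the minimum fungicidal concentration in μg/mL.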

[5] = test system: squalene synthase (Saccharomyces cerevisiae); assay: compound required to inhibit 50% activity of yeast squalene synthase enzyme relative to control (L-694,599).
[6] = test system: Cryptococcus neoformans; assay: Concentration required to inhibit growth of MY 2061 strain of Cryptococcus neoformans; assay type: functional; procedure, shortened: as §2
[7] = test system: Mus musculus; assay: (§3) Tested for its ability to inhibit the incorporation of [5-3H]-mevalonolactone into cholesterol by in vivo mouse assay by peroral administration at a dose of 40 mg/kg; assay type: functional; settings: route oral; procedure, shortened: as §1
[8] = test system: Candida parapsilosis; assay: Concentration required to inhibit growth of MY 1010 strain of Candida parapsilosis; assay type: functional; settings: Lodderomyces parapsilosis; procedure, shortened: as §2
[9] = test system: HepG2; assay: Concentration required to inhibit cholesterol synthesis in Hep G2 cells; assay type: functional, cell-based; settings: Homo sapiens
Procedure, shortened: (§4)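 Hep G2 cells held 2 days in lipoprotein-depleted FBS to stimulate sterol synthesis, then given inhibitor in serum-free medium for 2 h. 15 μCi [5-3H]mevalonate (0.2 mCi/mmol) added for 1 h. Cells washed and saponified, and radioactivity counted by scintillation.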

[10] = target: T1, Squalene synthase; assay: Tested for inhibition against squalene synthase enzyme in rat liver
[11] = test system: Candida albicans; assay: Concentration required to inhibit growth of MY 1750 strain of Candida albicans; assay type: functional; procedure, shortened: as §2
[12] = test system: Aspergillus fumigatus; assay: Concentration required to inhibit growth of MF 4839 strain of Aspergillus fumigatus; assay type: functional; procedure, shortened: as §2
[13] = test system: Cryptococcus neoformans; assay: Concentration required to inhibit growth of MY 1051 strain of Cryptococcus neoformans; assay type: functional; procedure, shortened: as §2
[14] = test system: Candida albicans; assay: Concentration required to inhibit growth of MY 1055 strain of Candida albicans; assay type: functional; procedure, shortened: as §2
[15] = test system: HepG2; assay: Concentration required to inhibit cholesterol synthesis in Hep G2 cells relative to control (IC50 of L-694,599); assay type: functional, Homo sapiens; procedure, shortened: as §4
[16] = target: T3, Squalene synthase (Rattus norvegicus) (UniProt Q02769); assay: concentration required to inhibit rat liver squalene synthase enzyme relative to control (L-694,599)
T3 sequence (whole entry): T1 sequence (Q02769 whole entry)
Procedure, shortened: (§5)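 Enzyme from rat liver. […] Inhibitors added in DMSO (0.3% final) as 3-fold serial dilutions, usually up to 30 ng/mL (about 40 nM). IC50 read from % inhibition vs log concentration.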

[17] = target: T1, Squalene synthase; assay: Concentration required for inhibition of rat liver squalene synthase enzyme at 161 nM; NA = not active
[18] = test system: Mus musculus; assay: as §3; assay type: ADME, organism-based; design: dose 40 mg/kg, route oral; settings: po; procedure, shortened: as §1
[19] = target: T3, Squalene synthase (Rattus norvegicus); assay: Concentration required to inhibit rat liver squalene synthase enzyme relative to control (L-694,599); procedure, shortened: as §5
[20] = test system: Trichophyton benhamiae; assay: Concentration required to inhibit growth of MF 4864 strain of Trichophyton mentagrophytes; assay type: functional, Arthroderma benhamiae; procedure, shortened: as §2
[21] = test system: squalene synthase (Saccharomyces cerevisiae); assay: Compound required to inhibit 50% activity of yeast squalene synthase enzyme relative to control (L-694,599)

`C=C(CCC12OC(C(=O)O)C(O)(C(=O)O)C(C(=O)O)(O1)[C@H](OC(=O)C(C)(C)C)[C@H]2O)[C@@H](OC(C)=O)[C@H](C)Cc1ccccc1` (stereo partly drawn) was tested, and the inhibition in vivo at 12 mg/kg [1] was -2%, the IC50 [2] was “Not Active” and the ED50 [3] was > 12 mg/kg.

`C=C(CCC12OC(C(=O)O)C(O)(C(=O)O)C(C(=O)O)(O1)[C@H](OC(=O)OCCCCCCCCCCCOc1ccccc1)[C@H]2O)[C@@H](OC(C)=O)[C@H](C)Cc1ccccc1` (stereo partly drawn) was tested, and the MFC [4] was 0.5 µg/mL (≈ 0.603 µM), the Relative activity [5] was 6.07 and the MFC [6] was 16 µg/mL (≈ 19.3 µM). It also gave an inhibition in vivo at 40 mg/kg [7] of 12%, an MFC [8] of 4 µg/mL (≈ 4.83 µM) and an IC50 [9] of 2400 nM. The IC50 [10] was 0.04 nM, the MFC [11] was 0.5 µg/mL (≈ 0.603 µM) and the MFC [12] was 0.15 µg/mL (≈ 0.181 µM). For the same molecule, the MFC [13] was 8 µg/mL (≈ 9.65 µM), the MFC [14] was > 128 µg/mL and the Relative activity [15] was 3.46. It also gave a Relative activity [16] of 3.

For `C=C(CCC12OC(C(=O)O)C(OCCC)(C(=O)O)C(C(=O)O)(O1)[C@H](O)[C@H]2O)[C@@H](OC(C)=O)[C@H](C)Cc1ccccc1` (stereo partly drawn), the IC50 [2] was “Not Active”.

For `C=C(CCC12OC(C(=O)O)C(O)(C(=O)O)C(C(=O)O)(O1)[C@H](OC(=O)CCCN)[C@H]2O)[C@@H](OC(C)=O)[C@H](C)Cc1ccccc1` (stereo partly drawn), the inhibition in vivo at 12 mg/kg [1] was 0%, the IC50 [2] was “Not Active” and the ED50 [3] was > 12 mg/kg.

With `C=C(CCC12OC(C(=O)O)C(OCCCCCCCCCCCCCC)(C(=O)O)C(C(=O)O)(O1)[C@H](OCCCCCCCCCCCCCC)[C@H]2O)[C@@H](OC(C)=O)[C@H](C)Cc1ccccc1` (stereo partly drawn) the IC50 [17] was “Not Active”.

`C=C(CCC12OC(C(=O)O)C(O)(C(=O)O)C(C(=O)O)(O1)[C@H](OC(=O)OCCCCCCCCCCCC)[C@H]2O)[C@@H](OC(C)=O)[C@H](C)Cc1ccccc1` (stereo partly drawn) gave an inhibition at 40 mg/kg [18] of 5%, an IC50 [9] of 1900 nM and an IC50 [10] of 0.19 nM. For the same molecule, the Relative activity [15] was 4.36 and the Relative activity [16] was 0.47.

With `C=C(CCC12OC(C(=O)O)C(O)(C(=O)O)C(C(=O)O)(O1)[C@H](OC(=O)CCCCCCCCCCC)[C@H]2O)[C@@H](OC(C)=O)[C@H](C)Cc1ccccc1` (stereo partly drawn) the Relative activity [19] was 0.29, the MFC [4] was 8 µg/mL (≈ 11.1 µM) and the MFC [6] was 0.12 µg/mL (≈ 0.166 µM). It also gave an MFC [20] of 4 µg/mL (≈ 5.55 µM), an inhibition in vivo at 40 mg/kg [7] of 20% and an MFC [8] of 8 µg/mL (≈ 11.1 µM). The Relative activity [21] was 3.13, the IC50 [9] was 1700 nM and the IC50 [10] was 0.8 nM. For the same molecule, the MFC [11] was 8 µg/mL (≈ 11.1 µM), the MFC [12] was 8 µg/mL (≈ 11.1 µM) and the MFC [13] was 2 µg/mL (≈ 2.77 µM). It also gave an MFC [14] of 4 µg/mL (≈ 5.55 µM) and a Relative activity [15] of 3.24.

In the case of `C=C(CCC12OC(C(=O)O)C(O)(C(=O)O)C(C(=O)O)(O1)[C@H](OC(=O)CCC(=O)O)[C@H]2O)[C@@H](OC(C)=O)[C@H](C)Cc1ccccc1` (stereo partly drawn), the inhibition in vivo at 12 mg/kg [1] is reported as -20%, the IC50 [2] is reported as “Not Active” and the ED50 [3] is reported as > 12 mg/kg.
